Experimental data taken from ChEMBL document CHEMBL1138954, “Cyclobutane derivatives as potent NK1 selective antagonists” (Bioorg Med Chem Lett, 2006).

Key:
Substance-P receptor = Substance-P receptor (Homo sapiens, UniProt P25103); assay: Displacement of [3H]Sar-Met substance P from human recombinant NK1 receptor expressed in CHO cells; type: cell-based
Outline: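 Membranes from CHO cells expressing recombinant human NK1 receptor. Radioligand was [³H]-Sar-Met substance P at about its experimentally derived Kd. Ki was calculated with the Cheng–Prusoff equation. Values are the mean of two or three independent determinations.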

Meriones unguiculatus = assay: Inhibition of GR-73632-induced foot tapping in Mongolian gerbil at 1 mg/kg, po after 4 hrs; type: functional
Outline: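 Female Mongolian gerbils were dosed orally in 0.4% methylcellulose/distilled water before icv injection of GR73632 (3 pmol in 5 μl). After recovery from anaesthesia, animals were placed in clear boxes for 5 min. Duration of rhythmic hind-foot tapping was timed and expressed as percent decrease (% inhibition).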

Neuromedin-K receptor [1] = target: T1, Neuromedin-K receptor (Homo sapiens, UniProt P29371); assay: Displacement of [3H]neurokinin B from human recombinant NK3 receptor in CHO cells; type: cell-based; settings: in the assay text read “[125I]neurokinin B” for “[3H]neurokinin B”
T1 sequence (P29371 whole entry): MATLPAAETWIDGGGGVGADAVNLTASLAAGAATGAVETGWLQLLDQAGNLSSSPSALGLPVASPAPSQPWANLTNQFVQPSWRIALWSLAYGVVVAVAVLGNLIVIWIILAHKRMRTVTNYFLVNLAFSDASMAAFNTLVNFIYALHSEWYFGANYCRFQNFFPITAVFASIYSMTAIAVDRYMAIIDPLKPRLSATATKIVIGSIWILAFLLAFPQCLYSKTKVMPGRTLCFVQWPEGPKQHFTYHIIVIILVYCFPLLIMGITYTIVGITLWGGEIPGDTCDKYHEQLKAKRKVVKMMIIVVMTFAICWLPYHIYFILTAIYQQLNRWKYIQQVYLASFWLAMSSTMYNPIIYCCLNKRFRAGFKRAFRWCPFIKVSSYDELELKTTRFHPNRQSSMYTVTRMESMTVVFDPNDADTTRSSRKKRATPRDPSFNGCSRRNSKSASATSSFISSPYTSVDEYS
Outline: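 Membrane preparations came from CHO cells expressing recombinant human NK3 receptor. Labelled neurokinin B ligand was used near its experimentally derived Kd. Ki was obtained by the Cheng–Prusoff equation. Values are the average of two or three independent determinations.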

[2] = target: T2, Substance-K receptor (Homo sapiens) (UniProt P21452); assay: Inhibition of [3H]neurokinin A binding to human recombinant NK2 receptor in CHO cells at 3 uM; type: cell-based
T2 sequence (whole entry): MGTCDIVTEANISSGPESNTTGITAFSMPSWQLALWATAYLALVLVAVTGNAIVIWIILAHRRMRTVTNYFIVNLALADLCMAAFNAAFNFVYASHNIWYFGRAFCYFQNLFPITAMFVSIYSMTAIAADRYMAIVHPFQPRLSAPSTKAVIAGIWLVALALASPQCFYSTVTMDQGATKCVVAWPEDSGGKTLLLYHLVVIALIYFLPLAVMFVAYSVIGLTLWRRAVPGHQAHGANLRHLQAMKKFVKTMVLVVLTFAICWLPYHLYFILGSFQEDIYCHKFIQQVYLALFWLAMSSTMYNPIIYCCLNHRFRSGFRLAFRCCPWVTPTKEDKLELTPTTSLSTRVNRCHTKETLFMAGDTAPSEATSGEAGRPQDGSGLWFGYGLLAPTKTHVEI
Outline: (§1)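 Competition binding used membranes of CHO cells carrying recombinant human NK2 receptor. [³H]neurokinin A was the ligand, at a concentration near its experimentally derived Kd. Data are the average of two or three independent determinations.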

Neuromedin-K receptor [3] = target: T1, Neuromedin-K receptor; assay: Displacement of [125I]neurokinin B from human recombinant NK3 receptor in CHO cells
[4] = target: T2, Substance-K receptor (Homo sapiens); assay: Inhibition of [3H]neurokinin A binding to human recombinant NK2 receptor in CHO cells at 0.3 uM; type: cell-based; outline: as §1

Chain of Substance-P receptor (P25103 whole entry): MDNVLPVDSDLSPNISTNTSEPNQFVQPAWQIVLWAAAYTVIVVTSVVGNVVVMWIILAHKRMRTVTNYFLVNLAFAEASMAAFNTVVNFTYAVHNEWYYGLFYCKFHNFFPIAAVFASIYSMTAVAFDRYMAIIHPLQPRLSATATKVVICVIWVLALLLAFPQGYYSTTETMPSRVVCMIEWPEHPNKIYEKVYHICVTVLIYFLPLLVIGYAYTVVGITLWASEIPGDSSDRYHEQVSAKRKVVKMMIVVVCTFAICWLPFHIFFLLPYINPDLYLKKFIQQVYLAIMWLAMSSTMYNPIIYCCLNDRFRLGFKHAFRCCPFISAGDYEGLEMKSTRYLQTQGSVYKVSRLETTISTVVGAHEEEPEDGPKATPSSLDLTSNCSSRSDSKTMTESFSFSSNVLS

SMILES | Ki (Substance-P receptor) [nM] | inhibition in vivo at 1 mg/kg (Meriones unguiculatus) [%] | Ki (Neuromedin-K receptor [1]) [nM] | inhibition [2] [%] | Ki (Neuromedin-K receptor [3]) [nM] | inhibition [4] [%]
C[C@@H](OCC1(c2ccccc2)CC(=O)C1)c1cc(C(F)(F)F)cc(C(F)(F)F)c1 | 2.4 | 11 |  |  |  | 
C[C@@H](OC[C@]1(c2ccccc2)C[C@](N)(C(=O)N(C)C)C1)c1cc(C(F)(F)F)cc(C(F)(F)F)c1 | 3.3 | 79 |  |  |  | 
C[C@@H](OCC1(c2ccccc2)CC(N)C1)c1cc(C(F)(F)F)cc(C(F)(F)F)c1 (stereo partly drawn) | 0.02 | 21 | 4050 | 25 |  | 
C[C@@H](OC[C@]1(c2ccccc2)C[C@](N)(C(=O)N2CCCCC2)C1)c1cc(C(F)(F)F)cc(C(F)(F)F)c1 | 1.3 | 15 |  |  |  | 
C[C@@H](OCC1(c2ccccc2)CC(NCc2n[nH]c(O)n2)C1)c1cc(C(F)(F)F)cc(C(F)(F)F)c1 (stereo partly drawn) | 0.5 | 22 |  |  |  | 
CC(=O)N[C@H]1C[C@@](CO[C@H](C)c2cc(C(F)(F)F)cc(C(F)(F)F)c2)(c2ccccc2)C1 | 0.1 | 23 |  | 26 | 631 | 
C[C@@H](OCC1(c2ccccc2)CC(NCc2ccccc2)C1)c1cc(C(F)(F)F)cc(C(F)(F)F)c1 (stereo partly drawn) | 0.3 | 25 |  |  |  | 
C[C@@H](OC[C@]1(c2ccccc2)C[C@](N)(C(N)=O)C1)c1cc(C(F)(F)F)cc(C(F)(F)F)c1 | 1 | 81 |  |  |  | 
CC(=O)N[C@H]1C[C@](CO[C@H](C)c2cc(C(F)(F)F)cc(C(F)(F)F)c2)(c2ccccc2)C1 | 0.4 | 25 |  | 23 | 2130 | 
C[C@@H](OC[C@]1(c2ccccc2)C[C@](N)(C(=O)N2CCCC2)C1)c1cc(C(F)(F)F)cc(C(F)(F)F)c1 | 1.3 | 13 |  |  |  | 
C[C@@H](OC[C@]1(c2ccccc2)C[C@@](N)(C(N)=O)C1)c1cc(C(F)(F)F)cc(C(F)(F)F)c1 | 0.43 | 30 |  |  |  | 
CNC(=O)[C@]1(N)C[C@@](CO[C@H](C)c2cc(C(F)(F)F)cc(C(F)(F)F)c2)(c2ccccc2)C1 | 1 | 98 | 2000 |  |  | 1.2
CNC(=O)[C@]1(N)C[C@](CO[C@H](C)c2cc(C(F)(F)F)cc(C(F)(F)F)c2)(c2ccccc2)C1 | 0.5 | 58 |  |  |  | 
C[C@@H](OC[C@]1(c2ccccc2)C[C@@H](N2CCCC2=O)C1)c1cc(C(F)(F)F)cc(C(F)(F)F)c1 (mixture of isomers) | 0.4 | 41 |  |  |  | 
C[C@@H](OC[C@]1(c2ccccc2)C[C@H](N2CCCC2=O)C1)c1cc(C(F)(F)F)cc(C(F)(F)F)c1 | 0.3 | 3 |  |  |  | 
